Screening results: PubChem, several laboratories
The list is not random: actives were taken first. Their share in the collection is about 4.5%.
CHOP inhibitor: blocks CHOP induction under ER stress | 220,000 tested, 3.8% active | inhibition, % at 10 µM | CHO-K1 CHOP-promoter luciferase, tunicamycin-induced, 15-18 h;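 active means compounds that reduced the stress-induced luciferase reporter signal by more than about 70% of percent inhibition, limit read from the data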;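 further: 0% = tunicamycin plus vehicle and 100% = wells without tunicamycin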
PfM18AAP inh: PfM18AAP enzyme inhibition. recombinant PfM18AAP, H-Glu-NHMec fluorogenic cleavage. inhibition, % at 7.35 µM. 290,000 tested, 1.2% active. AID 1822;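 active means inhibition above the campaign mean inhibition over all tested compounds plus 3 SD, cut at about 28% in these data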;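 further: 0% = plate median of test compound wells and 100% = 2 mM ZnCl2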
p97 inhibitor: human p97 ATPase inhibition; 220,000 tested, 0.42% active; recombinant p97 ATPase, Kinase-Glo ATP luminescence, 3 h; AID 1481; P55072; inhibition, % at 8 µM; in the data active means inhibition above about 15%;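 further: 0% = DMSO vehicle and 100% = wells lacking enzyme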
Target sequence (P55072 whole entry, looked up): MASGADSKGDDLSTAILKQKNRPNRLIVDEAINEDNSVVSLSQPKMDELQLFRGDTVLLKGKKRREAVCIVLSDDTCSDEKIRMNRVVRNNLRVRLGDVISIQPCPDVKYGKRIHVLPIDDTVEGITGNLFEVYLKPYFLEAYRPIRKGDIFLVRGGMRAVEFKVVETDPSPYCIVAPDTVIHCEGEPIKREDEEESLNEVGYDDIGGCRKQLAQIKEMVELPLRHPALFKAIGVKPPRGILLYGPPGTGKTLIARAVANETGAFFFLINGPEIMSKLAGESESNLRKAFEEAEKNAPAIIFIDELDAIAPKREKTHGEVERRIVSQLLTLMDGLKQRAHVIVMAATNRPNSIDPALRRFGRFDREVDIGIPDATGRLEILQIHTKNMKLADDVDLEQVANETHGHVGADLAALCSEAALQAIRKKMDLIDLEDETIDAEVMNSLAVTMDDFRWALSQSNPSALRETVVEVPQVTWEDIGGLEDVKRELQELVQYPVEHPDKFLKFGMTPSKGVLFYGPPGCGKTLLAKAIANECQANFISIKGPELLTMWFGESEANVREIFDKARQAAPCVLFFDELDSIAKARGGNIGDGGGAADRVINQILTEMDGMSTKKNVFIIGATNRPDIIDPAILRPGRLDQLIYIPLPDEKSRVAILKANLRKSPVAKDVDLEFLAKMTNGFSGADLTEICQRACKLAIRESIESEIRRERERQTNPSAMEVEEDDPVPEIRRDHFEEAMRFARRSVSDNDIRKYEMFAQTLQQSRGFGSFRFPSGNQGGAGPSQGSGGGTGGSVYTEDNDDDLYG
HCV NS3 hel inh: inhibitors of Hepatitis C virus NS3 helicase. AID 1800. inhibition, % at 10.9 µM. 290,000 tested, 0.56% active. NS3 helicase DNA unwinding, Cy5 molecular beacon fluorescence;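 active means inhibition above the mean of all tested compounds plus 3 SD, set per campaign, cut at about 35% in these data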;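 further: 0% = DMSO wells and 100% = thioflavine S control wells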
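Control set: DMSO versus 110 µM thioflavine S; Material: NS3 helicase fragment of HCV; Measured by: Cy5 fluorescence at 0 and 60 min, beacon hairpin quenching; Read-out basis: percent inhibition from t60/t0 fluorescence ratio; Times: reaction time 60 min, 25 °C; Repeats: single replicate; Compound dosing: single dose, 10.9 µM nominal final, DMSO 0.8% final.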
XBP1 UPR activ: activators of adaptive arm of unfolded protein response (XBP1). CHO-XBP1 luciferase reporter, IRE1-XBP1 UPR activation, luminescence; percent of tunicamycin response, DMSO as zero. activation, % at 20 µM. 330,000 tested, 0.33% active. AID 463104;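 active means versus positive control, 20 µM dose yields 30% or more activation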;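 further: 100% = tunicamycin at 10 µg/mL and 0% = DMSO only wells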
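Material: IRE1-XBP1 luciferase reporter CHO line / Quantity: one thousand reporter cells per well / Buffer or medium: F12 with 10% serum / Compound: 20 µM single concentration, DMSO 1% / Times: 6 h treatment, 37 °C / Detection: Steady-Glo luciferase glow luminescence, 10 min after reagent addition / Benchmarks: tunicamycin high, DMSO low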
UPR CHOP act: apoptotic UPR (CHOP) activation. CHO-CHOP luciferase reporter, luminescence; percent of tunicamycin response over DMSO baseline. activation, % at 10 µM. 330,000 tested, 0.34% active. AID 449763;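 active means at 10 µM dose, activation of 40% or more, normalized to positive control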;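 further: 100% = tunicamycin at 10 µg/mL and 0% = DMSO alone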
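assay system = CHO CHOP reporter cells | amount = 500 CHO-CHOP cells per well | buffer or medium = F12 with 10% FBS | incubation = 16-18 h cell attachment, then 6 h compound exposure, 37 °C | detection = luminescence read with Steady-Glo | read-out = percent activation relative to tunicamycin control | controls = tunicamycin high control, DMSO low control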
The depositor's hits bear a star; x = no result shown.

SMILES	CHOP inhibitor	PfM18AAP inh	p97 inhibitor	HCV NS3 hel inh	XBP1 UPR activ	UPR CHOP act
CC(C)(C)NC(=O)NC(=O)CN1CCN(c2ncc(C(F)(F)F)cc2Cl)CC1	78*	-2	-2	0	-3	-2
Cc1ccc(C)c(NC(=S)NC(NC(=O)Cc2cccc3ccccc23)C(Cl)(Cl)Cl)c1 (stereo unspecified)	79*	-9	4	12	47*	52*
COc1ccc(-c2c(-c3ccc(OCC(=O)NN)cc3O)n[nH]c2C)cc1OC	x	7	x	-7	-3	1
CC(=O)N1c2ccc3ccccc3c2C(C)CC12CCCCC2 (stereo unspecified)	70*	6	-3	-2	3	1
COc1cc(/C=N/n2cnn(Cc3ccccc3Cl)c2=S)cc(OC)c1OC	21	18	-8	12	-4	-3
CCOC(=O)NC(=O)/C(N=Nc1cc(C)cc(C)c1)=C(\C)O	23	0	-3	7	-1	1
COc1ccccc1Nc1nc(N)nc(CCl)n1	-33	5	14	10	5	3
O=C(NNS(=O)(=O)c1ccc(F)cc1)c1cc2ccccc2cc1O	x	14	x	1	2	0
Cc1cc2ncn(/N=C/c3ccc([N+](=O)[O-])s3)c2cc1C	3	-7	-7	17	x	x
COC(=O)C1=C(C)NC(C)=C(C(=O)OCC2CCCO2)C1c1cccc(Br)c1 (stereo unspecified)	x	-2	x	-19	-3	-1
CSc1nc(N)c(C#N)c(-c2ccc(Cl)cc2)c1C#N	36	11	0	-14	-1	-4
CCOC(=O)c1nnc(-c2ccccc2)nc1NCc1ccccc1	62	0	9	0	-2	1
Oc1ccc(Cl)cc1C1=NNC(c2ccc(Cl)cc2)C1 (stereo unspecified)	78*	0	5	8	7	18
CCCN(CCC)S(=O)(=O)c1ccc(C(=O)Nc2nnc(-c3cccc(OC)c3)o2)cc1	92*	-11	3	8	4	5
CCOc1ccc2nc(NCCNC(=O)Nc3ccccc3)c(C#N)cc2c1	83*	6	10	0	x	x
CC(CCc1ccccc1)NC(=O)CN1C(=O)NC2(CCCCC2C)C1=O (stereo unspecified)	x	x	x	x	0	0
O=C(c1cnn(C(=O)c2ccccc2)c1)c1ccccc1O	4	31*	-6	3	-1	2
Cc1c(Cc2ccccc2)sc(NC(=O)Cc2ccccc2)c1C(N)=O	x	6	-7	-8	-1	0
CC(C)CC(=O)c1c[nH]c(C(=O)NCc2ccc(F)cc2)c1	x	-7	x	5	0	0
CN1CCN(C(=O)CSc2nc(-c3ccco3)cc(C(F)(F)F)n2)CC1	18	-2	4	10	0	0
CCCCOc1ccc(Br)cc1CSC(=N)N	76*	3	3	-39	x	x
CCCN(C(=O)C1=COCCO1)c1c(N)n(Cc2ccccc2)c(=O)[nH]c1=O	x	x	x	x	5	0
O=C(O)CCC(=O)NNc1nc(-c2ccccc2)c2cc(Cl)ccc2n1	x	30*	x	21	-5	3
CCCCCCCCNc1ncnc2ccccc12	81*	-7	-1	-20	-4	8
O=C(O)CN1C(=O)/C(=C/C=C/c2ccccc2)SC1=S	-10	17	1	22	-1	-2
SMILES	CHOP inhibitor	PfM18AAP inh	p97 inhibitor	HCV NS3 hel inh	XBP1 UPR activ	UPR CHOP act
COc1ccc(CC(=O)Nc2ccc(-c3nnc(-c4ccccc4)o3)cc2)cc1OC	74*	6	1	5	3	2
FC(F)(F)c1cccc(-n2c(Cn3nnc4ccccc43)n[nH]c2=S)c1	11	19	12	-1	-1	-1
CCOc1ccc(N/C(=C(/C(Cl)=C(Cl)Cl)[N+](=O)[O-])n2cncn2)cc1	1	78*	5	6	-4	1
O=C(N/N=C\c1cc(Cl)ccc1O)c1ccc(S(=O)(=O)N2CCCCC2)cc1	81*	-11	1	10	3	-2
O=C(CC1SC(=O)N(Cc2cccc3ccccc23)C1=O)Nc1nccs1 (stereo unspecified)	73*	19	4	-12	0	0
O=C(/C=C/c1ccccc1)NC(=S)Nc1ccc2c3c(cccc13)CC2	75*	4	7	-2	-6	-2
Cc1ccc(-c2c(C)sc(NC(=O)C3C4CCC(O4)C3C(=O)O)c2C(=O)OC(C)C)cc1 (stereo unspecified)	30	-3	0	19	-3	0
O=S(=O)(N/N=C\c1cn(-c2ccccc2)nc1-c1ccccc1)c1ccccc1	96*	-5	0	0	2	3
CSc1ccc(S(=O)(=O)N2CCC(C(=O)NCCN3CCOCC3)CC2)cc1	x	0	x	7	-4	1
Cc1ccc(-c2nn(-c3ccccc3)cc2CO)cc1	x	1	x	-31	4	7
Oc1c(CN2CCN(c3ccccc3)CC2)cc(Br)c2cccnc12	89*	13	8	-40	x	x
Cc1cc(C)nc(NS(=O)(=O)c2ccc(NC(=O)c3cc(=O)c4ccccc4o3)cc2)n1	x	5	x	3	0	0
O=[N+]([O-])c1ccc2c(c1)[nH]c(=S)n2-c1ccccc1	-3	2	-2	-6	1	1
COCCCNC(=O)c1cn(CC(C)C)c(=O)c2c1c1ccccc1n2C	15	2	-3	9	2	-1
CC(=O)N/N=C/c1c(C)[nH]n(-c2ccccc2)c1=O	56	1	-5	1	-1	-1
COc1ccc2c(c1)c(=O)oc1cc3occ(C(C)(C)C)c3cc12	87*	3	4	-1	5	2
O=C(CN(c1ccc(Cl)c(C(F)(F)F)c1)S(=O)(=O)c1ccccc1)N/N=C/c1cccc2c1OCCO2	73*	-3	0	3	-2	1
CN1CCN(CC(O)c2ccccc2)CC1 (stereo unspecified)	80*	5	5	10	-3	1
O=C(NCc1ccccc1)C1CCCN(S(=O)(=O)c2cccc3nsnc23)C1 (stereo unspecified)	x	5	x	-8	-3	-2
COc1ccc(Cl)cc1NC(=O)NN1CCN(C)CC1	x	3	x	4	-5	3
CS(=O)(=O)N(CC(=O)N1CCN(c2ccccc2)CC1)c1ccc(Cl)c(C(F)(F)F)c1	76*	-2	-4	-5	-1	0
O=c1[nH]c(CSc2ncnc3sccc23)nc2ccccc12	30	-14	3	4	4	1
CC(N)=Nc1ccc([N+](=O)[O-])cc1	-17	12	4	9	-1	3
O=C(Nc1ccc(S(=O)(=O)N2CCCCC2)cc1)c1ccc(CN2CCc3ccccc3C2)cc1	80*	-3	-4	-74	0	3
